The source of these data is ChEMBL document CHEMBL1687732, “Prevention of death in bacterium-infected mice by a synthetic antimicrobial peptide, L5, through activation of host immunity” (2009).

Calls of active or inactive are those of the source. The rule behind the calls is not given here. Non-standard residues stand in square brackets, D forms with d. Residues, ends and D or L forms follow the SMILES beside them. A value given as a limit tells only on which side of the number the result lay.

The subject of test [1] is Staphylococcus aureus. Description: Antibacterial activity against Staphylococcus aureus Smith infected in ICR mouse assessed as survival rate at 100 ug, ip pretreated for 7 hrs before infection using 2 X 10^6 CFU inoculum measured on day 5 after bacterial infection. The class given is functional. In outline: (§1)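 Five-week-old female ICR mice got peptide intraperitoneally in 500 μl Dulbecco's PBS with 2% DMSO; vehicle controls got PBS/2% DMSO. The minimum lethal bacterial dose was given intraperitoneally at set intervals: S. aureus Smith 2 × 10⁶, E. faecalis SR1004 1.7 × 10⁸, E. coli EC14 2.3 × 10⁴ CFU/mouse. Survival was scored on day 5 (4 or 8 mice/group; Fisher's exact test).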

Test [2] concerns Enterococcus faecalis. Description: Antibacterial activity against Enterococcus faecalis SR1004 infected in ICR mouse assessed as survival rate at 100 ug, ip pretreated for 7 hrs before infection using 1.7 X 10^8 inoculum measured on day 5 after bacterial infection. Format: functional. In outline:
as §1

Test [3] relates to Escherichia coli. Briefly: Antibacterial activity against Escherichia coli EC14 infected in ICR mouse assessed as survival rate at 100 ug, ip pretreated for 7 hrs before infection using 2.3 X 10^4 CFU inoculum measured on day 5 after bacterial infection. The class given is functional. Put shortly:
as §1

Test [4] relates to Staphylococcus aureus. Briefly: Antibacterial activity against Staphylococcus aureus Smith by broth microdilution method. The class given is functional. In outline: (§2)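 MIC was determined by broth microdilution following NCCLS recommendations.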
On the technique in general: In broth dilution the organism is exposed to a series of concentrations in liquid medium.

Test [5] has as its system Enterococcus faecalis. Briefly: Antibacterial activity against Enterococcus faecalis SR1004 by broth microdilution method. Format: functional. In outline: as §2
Test [6] concerns Escherichia coli. Briefly: Antibacterial activity against Escherichia coli EC14 by broth microdilution method. The class given is functional. In outline: as §2
For test [7], the system named is Mus musculus. Briefly: Induction of neutrophil recruitment in intraperitoneally dosed ICR mouse abdominal cavity assessed as accumulation of neutrophils after 7 hrs using hematoxylin and eosin staining by microscopy. Format: functional, organism-based. In outline:
(§3)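 Peptide was injected intraperitoneally. After 7 h, the peritoneal cavity was lavaged with 5 ml cold sterile saline. Cells were washed, resuspended at 1 × 10⁶/ml in heat-inactivated FCS, cytocentrifuged, and stained with Diff-Quick. Total cells and neutrophils were counted by microscopy, and neutrophil percentage was averaged over five fields ± SD. Comparison used an unpaired t test after arcsine transformation.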

Test [8] relates to Mus musculus. Briefly: Induction of neutrophil recruitment in intraperitoneally dosed ICR mouse abdominal cavity assessed as neutrophil level after 7 hrs using hematoxylin and eosin staining by microscopy. Format: functional. In outline:
as §3

Test [9] concerns Staphylococcus aureus. Briefly: Antibacterial activity against Staphylococcus aureus Cowan I infected in intraperitoneally dosed ICR mouse assessed as bacterial kill in abdomen pretreated for 7 hrs before infection using 4 X 10^5 CFU inoculum. The class given is functional. Put shortly: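 Peptide solution (500 μl) was injected ip. After 7 h, S. aureus Cowan I (4 × 10⁵ CFU/mouse) was introduced into the abdominal cavity for 15 min. The peritoneum was lavaged with 5 ml cold sterile saline, serially diluted in PBS and plated on LB agar for 18 h. Colonies were counted against saline-control mice (unpaired Student's t test).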

Test [10] has as its system Peritoneal macrophage cell. Briefly: Induction of Mig/CXCL9 mRNA expression in TGC-elicited ICR mouse peritoneal macrophage at 25 ug/ml after 2.5 to 5 hrs by RT-PCR. Format: functional, cell-based. In outline: (§4)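 Mouse peritoneal macrophages were elicited with 3 ml of 3% thioglycolate medium given intraperitoneally and collected 4 days later by lavage with cold PBS. Cells were seeded at 1 × 10⁶/ml in RPMI-1640 with 10% heat-inactivated FCS and allowed to adhere for 2 h at 37°C; nonadherent cells were then rinsed off. Cells were exposed to peptide at 25 μg/ml for 2.5, 5 or 7.5 h, with LPS at 100 ng/ml for 24 h as positive control. RT-PCR used 400 ng total RNA and 25–35 cycles, with ethidium bromide agarose gels and G3PDH primers; n = 3.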

The test system of test [11] is Peritoneal macrophage cell. Description: Induction of Mig/CXCL9 mRNA expression in TGC-elicited ICR mouse peritoneal macrophage at 25 ug/ml after 7.5 hrs by RT-PCR. The class given is functional, cell-based. Put shortly: as §4
The species entered for test [12] is Mus musculus. Description: Induction of Mig/CXCL9 mRNA expression in TGC-elicited ICR mouse peritoneal macrophage at 25 ug/ml after 5 hrs by RT-PCR. Format: functional. In outline: as §4
The subject of test [13] is Mus musculus. Description: Induction of ROS generation in intraperitoneally dosed ICR mouse abdominal cavity neutrophils after 7 hrs by lucigenin-dependent chemiluminescence method. The class given is functional, organism-based. Put shortly:
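Peptide was injected intraperitoneally. After 7 h, peritoneal cells were collected by lavage with 5 ml cold saline, washed, and suspended at 2 × 10⁵ cells/ml in HEPES-buffered Hank's solution, pH 7.4. After 5 min at 37°C, lucigenin was added to 0.1 mM final. Chemiluminescence was read at 37°C in relative light units. The experiment was repeated and representative data shown.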

In test [14] the test system is Staphylococcus aureus. Description: Antibacterial activity against Staphylococcus aureus Smith infected in ICR mouse assessed as survival rate at 100 ug, ip pretreated for 7 hrs before infection using 3 X 10^7 CFU inoculum measured on day 5. Format: functional.
Test [15] deals with Staphylococcus aureus. Description: Antibacterial activity against Staphylococcus aureus Smith infected in ICR mouse assessed as survival rate at 100 ug, ip pretreated for 7 hrs before infection using 3 X 10^6 CFU inoculum measured on day 5. The class given is functional.
In test [16] the test system is Escherichia coli. Description: Antibacterial activity against Escherichia coli EC14 infected in ICR mouse assessed as survival rate at 100 ug, ip pretreated for 7 hrs before infection using 2.5 X 10^4 CFU inoculum measured on day 5. The class given is functional.
Test [17] relates to Escherichia coli. Briefly: Antibacterial activity against Escherichia coli EC14 infected in ICR mouse assessed as survival rate at 100 ug, ip pretreated for 7 hrs before infection using 2.5 X 10^3 CFU inoculum measured on day 5. The class given is functional.
Test [18] deals with Staphylococcus aureus. Description: Antibacterial activity against Staphylococcus aureus Smith infected in ICR mouse assessed as survival rate at 50 ug, ip treated 0.5 hrs after infection using 2 X 10^6 CFU inoculum measured on day 5 after bacterial infection. Format: functional. In outline: as §1
In test [19] the test system is Staphylococcus aureus. Briefly: Antibacterial activity against Staphylococcus aureus Smith infected in ICR mouse assessed as survival rate at 50 ug, ip treated at the time of infection using 2 X 10^6 CFU inoculum measured on day 5 after bacterial infection. The class given is functional. In outline: as §1
In test [20] the test system is Staphylococcus aureus. Description: Antibacterial activity against Staphylococcus aureus Smith infected in ICR mouse assessed as survival rate at 50 ug, ip pretreated for 1 hr before infection using 2 X 10^6 CFU inoculum measured on day 5 after bacterial infection. Format: functional. In outline:
as §1

The test system of test [21] is Staphylococcus aureus. Description: Antibacterial activity against Staphylococcus aureus Smith infected in ICR mouse assessed as survival rate at 50 ug, ip pretreated for 3 hrs before infection using 2 X 10^6 CFU inoculum measured on day 5 after bacterial infection. The class given is functional. In outline: as §1
Test [22] has as its system Staphylococcus aureus. Briefly: Antibacterial activity against Staphylococcus aureus Smith infected in ICR mouse assessed as survival rate at 50 ug, ip pretreated for 7 hrs before infection using 2 X 10^6 CFU inoculum measured on day 5 after bacterial infection. The class given is functional. In outline:
as §1

Test [23] relates to Staphylococcus aureus. Description: Antibacterial activity against Staphylococcus aureus Smith infected in ICR mouse assessed as survival rate at 50 ug, ip pretreated for 24 hrs before infection using 2 X 10^6 CFU inoculum measured on day 5 after bacterial infection. Format: functional. In outline: as §1
Test [24] relates to Staphylococcus aureus. Description: Antibacterial activity against Staphylococcus aureus Smith infected in ICR mouse assessed as survival rate at 3.13 ug, ip pretreated for 7 hrs before infection using 2 X 10^6 CFU inoculum measured on day 5 after bacterial infection. Format: functional. In outline:
as §1

The subject of test [25] is Staphylococcus aureus. Briefly: Antibacterial activity against Staphylococcus aureus Smith infected in ICR mouse assessed as survival rate at 12.5 ug, ip pretreated for 7 hrs before infection using 2 X 10^6 CFU inoculum measured on day 5 after bacterial infection. Format: functional. Put shortly:
as §1

Test [26] has as its system Staphylococcus aureus. Description: Antibacterial activity against Staphylococcus aureus Smith infected in ICR mouse assessed as survival rate at 25 ug, ip pretreated for 7 hrs before infection using 2 X 10^6 CFU inoculum measured on day 5 after bacterial infection. The class given is functional. Put shortly: as §1

As to H-KLKLLLLLKLK-NH2, the Survival in [1] stood at 75%; in test [2], 75%; in [3], 25%. Also, the minimal inhibitory concentration (MIC) in [4], in test [5] and in test [6] was greater than 625 µg/mL each time. In addition, the outcome in test [7], in [10], in [12] and in [13] was Active. Moreover, the Activity in [8] was determined as 40%; in test [9], 75%. The result in [11] was inactive.

Regarding `CC(C)C[C@@H](NC(=O)[C@H](N)CCCCN)C(=O)N[C@H](CCCCN)C(=O)N[C@H](CC(C)C)C(=O)N[C@H](CC(C)C)C(=O)N[C@H](CC(C)C)C(=O)N[C@H](CC(C)C)C(=O)N[C@H](CC(C)C)C(=O)N[C@H](CCCCN)C(=O)N[C@H](CC(C)C)C(=O)N[C@H](CCCCN)C(N)=O` (H-[dK][dL][dK][dL][dL][dL][dL][dL][dK][dL][dK]-NH2), the Activity in test [14] turned out to be 25%; in test [15], 50%; in [16], 100%; in [17] it was 100%. Further, the Survival in test [1] was determined as 100%; in test [2], 100%; in test [3] it was 75%; in test [18] it was 0%; in [19] it was 0%; in test [20] it was 25%. The Survival in test [21] was 62.5%; in test [22], 87.5%; in test [23], 0%; in test [24], 0%; in test [25], 0%; in test [26] it was 75%. For the same compound, the MIC in test [4], in test [5] and in test [6] was greater than 625 µg/mL throughout.

With H-KLKLLLKLK-NH2, the Survival in test [1] is 0%. In addition, the outcome in [13] was inactive.
